≈ marks a conversion by molar mass, not a printed value.

Common to all, as to format: functional
Assay [1] has as its system Staphylococcus aureus. As to the kind of experiment: Antimicrobial activity against methicillin-resistant Staphylococcus aureus isolate COL by Etest. A digest of the protocol:
(§1)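 MIC by Etest strip (daptomycin, gentamicin, teicoplanin, trimethoprim-sulfamethoxazole), following the manufacturer's protocol with changes. Inoculum came from cells grown in TSB at 37°C for at least 20 h.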

In assay [2] the test system is Staphylococcus aureus. As to the kind of experiment: Antimicrobial activity against Staphylococcus aureus BD2 harboring wild-type cspB gene by Etest. The method, boiled down: as §1
The subject of assay [3] is Staphylococcus aureus. As to the kind of experiment: Antimicrobial activity against Staphylococcus aureus BD1 harboring aphA-3 insertion in cspB gene by Etest. A digest of the protocol: as §1
In assay [4] the test system is Staphylococcus aureus. In words: Antimicrobial activity against methicillin-resistant Staphylococcus aureus COL grown at 37 degC and measured at 15 degC by Etest. The method, boiled down:
(§2)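 Strain COL was grown in TSB at 37°C to mid-log phase, split into equal halves, and kept 1 h at 37°C (control) or 15°C (cold shock). Etest strips for daptomycin, gentamicin or trimethoprim-sulfamethoxazole were then applied per the manufacturer.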

The test system of assay [5] is Staphylococcus aureus. In words: Ratio of MIC for methicillin-resistant Staphylococcus aureus COL grown at 37 degC and measured at 37 degC to MIC for methicillin-resistant Staphylococcus aureus COL grown at 37 degC and measured at 15 degC by Etest.
Assay [6] relates to Staphylococcus aureus. In words: Antimicrobial activity against methicillin-resistant Staphylococcus aureus COL grown at 37 degC and measured at 37 degC by Etest. A digest of the protocol:
as §2

Assay [7] deals with Staphylococcus aureus. As to the kind of experiment: Antimicrobial activity against methicillin-resistant Staphylococcus aureus COL grown at 15 degC and measured at 37 degC by Etest. The method, boiled down: as §2
Assay [8] relates to Staphylococcus aureus. In words: Antimicrobial activity against methicillin-resistant Staphylococcus aureus COL grown at 15 degC and measured at 15 degC by Etest.
Assay [9] deals with Staphylococcus aureus. As to the kind of experiment: Ratio of MIC for methicillin-resistant Staphylococcus aureus COL grown at 15 degC and measured at 37 degC to MIC for methicillin-resistant Staphylococcus aureus COL grown at 15 degC and measured at 15 degC by Etest.

As usually defined, the MIC is the lowest concentration that inhibits growth of the organism. A lower MIC goes with greater potency. On to `CC(=O)N[C@@H]1[C@H](Oc2c3cc4cc2Oc2ccc(cc2Cl)[C@@H](O[C@@H]2O[C@@H](CO)[C@@H](O)[C@H](O)[C@@H]2NC(C)=O)[C@@H]2NC(=O)[C@H](NC(=O)[C@@H]4NC(=O)[C@H]4NC(=O)[C@@H](Cc5ccc(c(Cl)c5)O3)NC(=O)[C@H](N)c3ccc(O)c(c3)Oc3cc(O)cc4c3)c3ccc(O)c(c3)-c3c(O[C@H]4O[C@H](CO)[C@@H](O)[C@@H](O)[C@@H]4O)cc(O)cc3[C@@H](C(=O)O)NC2=O)O[C@@H](CO)[C@@H](O)[C@@H]1O`, for which the MIC in assay [1] amounted to 3 µg/mL (≈ 1.7 µM); in [2], 2 µg/mL (≈ 1.13 µM); in [3], 0.75 µg/mL (≈ 0.424 µM).
Take `CCCCCCCCCC(=O)N[C@@H](Cc1c[nH]c2ccccc12)C(=O)N[C@H](CC(N)=O)C(=O)N[C@@H](CC(=O)O)C(=O)N[C@@H]1C(=O)NCC(=O)N[C@@H](CCCN)C(=O)N[C@@H](CC(=O)O)C(=O)N[C@H](C)C(=O)N[C@@H](CC(=O)O)C(=O)NCC(=O)N[C@H](CO)C(=O)N[C@@H]([C@H](C)CC(=O)O)C(=O)N[C@@H](CC(=O)c2ccccc2N)C(=O)O[C@@H]1C`: the MIC in assay [4] was 0.46 µg/mL (≈ 0.284 µM); in assay [1], 1.5 µg/mL (≈ 0.926 µM); in assay [2], 2 µg/mL (≈ 1.23 µM); in assay [3], 0.064 µg/mL (≈ 0.0395 µM); in assay [6], 1.5 µg/mL (≈ 0.926 µM); in [7], 1.5 µg/mL (≈ 0.926 µM). Further, the MIC in assay [8] is 0.63 µg/mL (≈ 0.389 µM). In addition, the Ratio in [5] is 4; in assay [9], 2.4.
For the molecule GENTAMICIN, the MIC in assay [4] was found to be 0.21 µg/mL; in assay [1] it was 0.38 µg/mL; in assay [2], 0.38 µg/mL; in [3], 32 µg/mL; in [6], 0.34 µg/mL; in assay [7], 0.38 µg/mL. In assay [8], this molecule displayed an MIC of 0.29 µg/mL.
